# According to ChEMBL document CHEMBL1165950, “Design and synthesis of new potent anticancer pyrazoles with high FLT3 kinase inhibitory selectivity” (Bioorg Med Chem, 2010):
# Legend:
# Type in all cases: functional
# ACHN = assay: Cytotoxicity against human ACHN cells assessed as cell growth at 0.001 uM after 48 hrs by sulforhodamine B assay; details: read-out: Activity
# Method in brief: (§1)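 NCI-60 five-dose screen. Cells were grown in RPMI 1640 with 5% FBS and 2 mM L-glutamine, plated at 5000–40,000 cells/well and preincubated for 24 h. Time-zero plates were TCA-fixed. DMSO-solubilized drug was added at five concentrations (10-fold or ½-log serial dilutions) for 48 h at 37 °C, 5% CO2. Cells were TCA-fixed, stained with 0.4% SRB and read at 515 nm. Percent growth used time-zero, control and test absorbances.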
# OVCAR-8 [1] = assay: Growth inhibition of human OVCAR8 cells after 48 hrs by sulforhodamine B assay; details: OVCAR-8, 48 h
# Method in brief: (§2)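 NCI 60-cell screen, five-dose mode. Cells grown in RPMI 1640 with 5% FBS and 2 mM L-glutamine and plated at 5000-40,000 cells/well according to doubling time. After 24 h preincubation, a Tz plate was TCA-fixed. Five concentrations (10-fold or 1/2 log dilutions) were applied for 48 h at 37 °C. SRB staining read at 515 nm. IC50 taken from [(Ti-Tz)/(C-Tz)]×100 = 50.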
# TK-10 = assay: Cytotoxicity against human TK10 cells assessed as cell growth at 1 uM after 48 hrs by sulforhodamine B assay; details: TK-10, 48 h, read-out: Activity
# SF-268 = assay: Cytotoxicity against human SF268 cells assessed as cell growth at 1 uM after 48 hrs by sulforhodamine B assay; details: SF-268, 48 h, read-out: Activity
# KM12 = assay: Cytotoxicity against human KM12 cells assessed as cell growth at 0.001 uM after 48 hrs by sulforhodamine B assay; details: KM12, 48 h, read-out: Activity
# EKVX = assay: Cytotoxicity against human EKVX cells assessed as cell growth at 0.001 uM after 48 hrs by sulforhodamine B assay; details: read-out: Activity
# MOLT-4 = assay: Cytotoxicity against human MOLT4 cells assessed as cell growth at 100 nM after 48 hrs by sulforhodamine B assay; details: MOLT-4, 48 h, read-out: Activity
# HCC 2998 = assay: Cytotoxicity against human HCC2998 cells assessed as cell growth at 0.001 uM after 48 hrs by sulforhodamine B assay; details: HCC 2998, 48 h, read-out: Activity
# OVCAR-8 [2] = assay: Cytotoxicity against human OVCAR8 cells assessed as cell growth at 1 uM after 48 hrs by sulforhodamine B assay; details: OVCAR-8, 48 h, read-out: Activity
# SK-OV-3 = assay: Cytotoxicity against human SKOV3 cells assessed as cell growth at 10 uM; details: read-out: Activity
# Method in brief: (§3)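 NCI-60 screen: cells grown in RPMI 1640 with 5% FBS and 2 mM L-glutamine, plated at 5000–40,000 cells/well according to doubling time, and preincubated 24 h at 37 °C, 5% CO2. The single 10 µM dose (DMSO stock) was added, then incubated 48 h. Cells were TCA-fixed and stained with 0.4% SRB, read at 515 nm, and growth % calculated against time-zero and control plates.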
# HOP-92 = assay: Cytotoxicity against human HOP92 cells assessed as cell growth at 100 nM after 48 hrs by sulforhodamine B assay; details: HOP-92, 48 h, read-out: Activity
# HL-60(TB) = assay: Cytotoxicity against human HL-60(TB) cells assessed as cell growth at 0.01 uM after 48 hrs by sulforhodamine B assay; details: HL-60, 48 h, read-out: Activity
# Method in brief: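 NCI 60-cell panel. Cells are grown in RPMI 1640 with 5% FBS and 2 mM L-glutamine, seeded at 5000–40,000 cells/well according to doubling time, and preincubated 24 h. Time-zero plates are TCA-fixed. Compound from DMSO stock is given at five 10-fold or 1/2-log concentrations for 48 h at 37 °C, 5% CO2. Suspension cells are fixed with 80% TCA (final 16%) and SRB-stained, with absorbance at 515 nm. Percent growth is derived from Tz, control and test readings.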
# Malme-3M [3] = assay: Growth inhibition of human MALME-3M cells after 48 hrs by sulforhodamine B assay; method in brief: as §2
# HCT-15 = assay: Cytotoxicity against human HCT15 cells assessed as cell growth at 0.01 uM after 48 hrs by sulforhodamine B assay; details: HCT-15, 48 h, read-out: Activity
# SR = assay: Cytotoxicity against human SR cells assessed as cell growth at 10 uM after 48 hrs by sulforhodamine B assay; details: read-out: Activity
# SK-MEL-2 = assay: Cytotoxicity against human SK-MEL-2 cells assessed as cell growth at 0.01 uM after 48 hrs by sulforhodamine B assay; details: SK-MEL-2, 48 h, read-out: Activity
# SN12C = assay: Cytotoxicity against human SN12C cells assessed as cell growth at 10 uM; details: read-out: Activity; method in brief: as §3
# Malme-3M [4] = assay: Cytotoxicity against human MALME-3M cells assessed as cell growth at 100 nM after 48 hrs by sulforhodamine B assay; details: read-out: Activity
# U-251 = assay: Growth inhibition of human U251 cells after 48 hrs by sulforhodamine B assay; details: U-251, 48 h; method in brief: as §2
# A549 [5] = assay: Cytotoxicity against human A549 cells assessed as cell growth at 0.01 uM after 48 hrs by sulforhodamine B assay; details: A549, 48 h, read-out: Activity; method in brief: as §1
# NCI-H522 [6] = assay: Cytotoxicity against human NCI-H522 cells assessed as cell growth at 0.001 uM after 48 hrs by sulforhodamine B assay; details: NCI-H522, 48 h, read-out: Activity
# A498 = assay: Cytotoxicity against human A498 cells assessed as cell growth at 0.001 uM after 48 hrs by sulforhodamine B assay; details: A498, 48 h, read-out: Activity; method in brief: as §1
# MDA-MB-468 = assay: Cytotoxicity against human MDA-MB-468 cells assessed as cell growth at 100 nM after 48 hrs by sulforhodamine B assay; details: MDA-MB-468, 48 h, read-out: Activity
# MDA-MB-435 = assay: Cytotoxicity against human MDA-MB-435 cells assessed as cell growth at 10 uM after 48 hrs by sulforhodamine B assay; details: MDA-MB-435, 48 h, read-out: Activity
# HT-29 = assay: Cytotoxicity against human HT-29 cells assessed as cell growth at 0.001 uM after 48 hrs by sulforhodamine B assay; details: HT-29, 48 h, read-out: Activity
# SF-539 = assay: Cytotoxicity against human SF539 cells assessed as cell growth at 100 nM after 48 hrs by sulforhodamine B assay; details: SF-539, 48 h, read-out: Activity
# NCI-H522 [7] = assay: Cytotoxicity against human NCI-H522 cells assessed as cell growth at 1 uM after 48 hrs by sulforhodamine B assay; details: NCI-H522, 48 h, read-out: Activity
# A549 [8] = assay: Cytotoxicity against human A549 cells assessed as cell growth at 10 uM after 48 hrs by sulforhodamine B assay; details: A549, 48 h, read-out: Activity; method in brief: as §1
# OVCAR-5 = assay: Cytotoxicity against human OVCAR5 cells assessed as cell growth at 1 uM after 48 hrs by sulforhodamine B assay; details: OVCAR-5, 48 h, read-out: Activity
# [9] = read-out: LC50 (the source's name)
structure (smiles),measurement,setting,value
Cc1cc(O)cc(-c2nn(CC#N)cc2-c2ccnc(-c3ccc(Oc4ccccc4)cc3)c2)c1,growth at 0.001 µM,ACHN,98%
same,GI50,OVCAR-8 [1],2.08 µM
same,TGI,OVCAR-8 [1],5.54 µM
same,CC50,OVCAR-8 [1]; [9],21.9 µM
same,growth at 1 µM,TK-10,19%
same,growth at 1 µM,SF-268,22%
same,growth at 0.001 µM,KM12,91%
same,growth at 0.001 µM,EKVX,103%
same,growth at 0.1 µM,MOLT-4,79%
same,growth at 0.001 µM,HCC 2998,96%
same,growth at 1 µM,OVCAR-8 [2],-30%
same,growth at 10 µM,SK-OV-3,89.6%
same,growth at 0.1 µM,HOP-92,70%
same,growth at 0.01 µM,HL-60(TB),95%
same,GI50,Malme-3M [3],1.81 µM
same,TGI,Malme-3M [3],3.58 µM
same,CC50,Malme-3M [3]; [9],7.12 µM
same,growth at 0.01 µM,HCT-15,96%
same,growth at 10 µM,SR,-12%
same,growth at 0.01 µM,SK-MEL-2,99%
same,growth at 10 µM,SN12C,60.2%
same,growth at 0.1 µM,Malme-3M [4],93%
same,GI50,U-251,1.61 µM
same,TGI,U-251,2.99 µM
same,CC50,U-251; [9],5.56 µM
same,growth at 0.01 µM,A549 [5],88%
same,growth at 0.001 µM,NCI-H522 [6],83%
same,growth at 0.001 µM,A498,88%
same,growth at 0.1 µM,MDA-MB-468,88%
same,growth at 10 µM,MDA-MB-435,-59%
same,growth at 0.001 µM,HT-29,95%
same,growth at 0.1 µM,SF-539,92%
same,growth at 1 µM,NCI-H522 [7],2%
same,growth at 10 µM,A549 [8],-71%
same,growth at 1 µM,OVCAR-5,35%
